Measurements published in paper PMC5673027 (International Journal of Oncology, 2017).
“Also recorded” adds a separate entry of the source.

How the values were obtained:
CDK1/cyclin B1 = CDK1/cyclin B1 (Homo sapiens, UniProt P06493); assay: In vitro CDK1 kinase assay; type: biochemical; settings: for effect on CDK1 enzyme activity (in words): in vitro kinase assay, H1 histone phosphorylation; for inhibition of CDK1 enzyme activity: quantification of band intensities, Fig. 1C/D, H1 histones
Method in brief: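 Purified CDK1/cyclin B1 complex in kit reaction buffer, pre-incubated with test compound at various concentrations for 10 min at room temperature. Phosphorylation run with 15 µM ATP, 2 µCi [γ-32P]ATP and 5 µg H1 histone at 30°C for 20 min, then stopped with 20 mM EDTA (final). Products resolved by 10% SDS-PAGE and autoradiographed; bands quantified as percent of control. Done 3–6 independent times.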

CDK6/cyclin D1 = CDK6/cyclin D1 (Homo sapiens, UniProt Q00534); assay: In vitro CDK6 kinase assay; type: biochemical; settings: for effect on CDK6 enzyme activity (in words): 0.5 mM (Fig. 7G, H), Rb substrate; for inhibition at 500 µM: read-out: inhibition of CDK6 activity
Method in brief: (§1)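 Kinases were purified CDK2/cyclin A2, CDK4/cyclin D1 and CDK6/cyclin D1, each pre-incubated with test compound for 10 min at room temperature, mostly at 0.5 mM, with some dose series. Reaction used 15 µM ATP, 2 µCi [γ-32P]ATP and 5 µg protein substrate (H1 histone for CDK2) at 30°C for 20 min, stopped with 20 mM EDTA. Read by SDS-PAGE autoradiography, bands expressed as percent of control.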

CDK4/cyclin D1 = CDK4/cyclin D1 (Homo sapiens, UniProt P11802); assay: In vitro CDK4 kinase assay; type: biochemical; settings: for effect on CDK4 enzyme activity (in words): 0.5 mM (Fig. 7E, F), Rb substrate
Method in brief: as §1

CDK2/cyclin A2 [1] = molecular target: T1, CDK2/cyclin A2 (Homo sapiens, UniProt P24941); assay: In vitro CDK2 kinase assay; type: biochemical; settings: for effect on CDK2 enzyme activity (in words): 0.5 mM (Fig. 7), pre-incubated 10 min, H1 histones
Method in brief: as §1

HCT-116 cells = assay: MTT cytotoxicity assay; type: cell-based, human; settings: Homo sapiens, HCT-116, 72 h, read-out: MTT assay HCT-116 72 h (IC50)
Method in brief: (§2)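 HCT-116 cells kept in McCoy's 5A with 10% FBS, seeded overnight at 20,000 cells/well, then exposed to test compounds at various concentrations for 72 h. Viability read by MTT. IC50 taken from the concentration series. Experiments repeated 3–6 times independently.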

MTT cytotoxicity assay = type: cell-based, human; settings: human, HCT-116 colorectal carcinoma cells
Method in brief: as §2

[2] = molecular target: cellular CDK1 in HCT-116 cells (Homo sapiens, UniProt P06493); assay: Acetylation of cellular CDK1 in HCT-116 cells; type: cell-based; settings: 0.25–2.5 mM, 12 h
[3] = cited from earlier work
CDK2/cyclin A2 [4] = molecular target: T1, CDK2/cyclin A2; settings: in vitro kinase assays; cited from earlier work
[5] = CDK1 IC50, Table III, purified CDK1 enzyme
[6] = CDK1 IC50, text, dose-dependent inhibition, Fig. 1E-H

CDK1/cyclin B1, sequence (P14635 whole entry): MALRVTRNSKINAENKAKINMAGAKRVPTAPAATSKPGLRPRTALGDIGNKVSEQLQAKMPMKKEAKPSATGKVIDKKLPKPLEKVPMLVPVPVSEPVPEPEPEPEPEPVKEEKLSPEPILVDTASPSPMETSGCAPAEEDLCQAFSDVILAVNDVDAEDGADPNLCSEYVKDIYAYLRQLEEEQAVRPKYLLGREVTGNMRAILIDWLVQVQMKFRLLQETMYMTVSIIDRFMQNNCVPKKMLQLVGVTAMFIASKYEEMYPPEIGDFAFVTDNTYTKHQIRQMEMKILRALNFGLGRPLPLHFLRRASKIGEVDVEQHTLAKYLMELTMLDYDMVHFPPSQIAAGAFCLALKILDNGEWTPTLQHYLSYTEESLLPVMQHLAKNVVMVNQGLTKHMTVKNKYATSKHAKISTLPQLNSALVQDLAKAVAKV
CDK1/cyclin B1, sequence (P06493 whole entry): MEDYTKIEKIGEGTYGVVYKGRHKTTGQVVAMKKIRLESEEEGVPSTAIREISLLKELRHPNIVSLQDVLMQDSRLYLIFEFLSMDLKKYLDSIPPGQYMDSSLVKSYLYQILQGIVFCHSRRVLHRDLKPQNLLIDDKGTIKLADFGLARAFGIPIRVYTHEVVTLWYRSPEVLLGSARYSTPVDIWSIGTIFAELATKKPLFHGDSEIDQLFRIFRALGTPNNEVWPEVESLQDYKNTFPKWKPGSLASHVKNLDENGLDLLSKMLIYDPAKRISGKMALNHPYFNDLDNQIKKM
CDK6/cyclin D1, sequence (Q00534 whole entry): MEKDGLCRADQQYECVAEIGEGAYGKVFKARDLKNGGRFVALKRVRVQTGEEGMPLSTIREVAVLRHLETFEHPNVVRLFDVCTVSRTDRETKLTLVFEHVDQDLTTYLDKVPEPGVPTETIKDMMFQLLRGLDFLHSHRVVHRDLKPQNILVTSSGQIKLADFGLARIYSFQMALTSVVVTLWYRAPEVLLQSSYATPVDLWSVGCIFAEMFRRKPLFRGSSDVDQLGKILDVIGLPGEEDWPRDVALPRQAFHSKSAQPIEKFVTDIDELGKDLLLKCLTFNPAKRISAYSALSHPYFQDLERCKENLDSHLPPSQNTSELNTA
CDK6/cyclin D1, sequence (P24385 whole entry partner): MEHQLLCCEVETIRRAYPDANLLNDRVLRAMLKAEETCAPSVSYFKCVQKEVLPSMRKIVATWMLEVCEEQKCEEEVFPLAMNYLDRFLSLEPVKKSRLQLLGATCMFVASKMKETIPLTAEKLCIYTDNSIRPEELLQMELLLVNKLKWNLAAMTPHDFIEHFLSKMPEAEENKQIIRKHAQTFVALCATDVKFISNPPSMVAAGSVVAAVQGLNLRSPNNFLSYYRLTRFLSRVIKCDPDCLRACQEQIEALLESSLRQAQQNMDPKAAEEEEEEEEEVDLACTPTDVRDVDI
CDK4/cyclin D1, sequence (P11802 whole entry): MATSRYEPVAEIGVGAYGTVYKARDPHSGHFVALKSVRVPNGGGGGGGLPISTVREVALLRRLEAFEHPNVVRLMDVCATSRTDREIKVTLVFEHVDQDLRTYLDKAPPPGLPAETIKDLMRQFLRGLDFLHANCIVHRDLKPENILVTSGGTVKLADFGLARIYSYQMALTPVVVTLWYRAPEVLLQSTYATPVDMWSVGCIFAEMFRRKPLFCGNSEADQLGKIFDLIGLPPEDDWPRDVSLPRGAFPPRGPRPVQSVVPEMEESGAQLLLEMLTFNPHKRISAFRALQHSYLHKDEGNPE
CDK4/cyclin D1, sequence (P24385 whole entry partner): as the sequence (P24385 whole entry partner) above
cellular CDK1 in HCT-116 cells, sequence (P06493 whole entry): as the sequence (P06493 whole entry) above

SMILES	effect on CDK1 enzyme activity (in words) (CDK1/cyclin B1)	effect on CDK6 enzyme activity (in words) (CDK6/cyclin D1)	effect on CDK4 enzyme activity (in words) (CDK4/cyclin D1)	effect on CDK2 enzyme activity (in words) (CDK2/cyclin A2 [1])	inhibition of CDK1 enzyme activity (CDK1/cyclin B1)	also measured
O=C(O)c1ccccc1 [benzoic acid, reference compound]	did not show any inhibition; also recorded: failed to inhibit	–	–	–	–	–
O=C(O)c1c(O)cc(O)cc1O [2,4,6-THBA, 2,4,6-trihydroxybenzoic acid]	inhibited	inhibited	inhibited	dose-dependent inhibition; also recorded: inhibited	–	IC50 (CDK1/cyclin B1; [5]): 226 µM; inhibition at 500 µM (CDK6/cyclin D1): 40%; inhibition at 500 µM (CDK4/cyclin D1; read-out: inhibition of CDK4 activity): 45%; IC50 (CDK2/cyclin A2 [1]): ~300 µM; IC50 (HCT-116 cells): 785 µM; IC50 at 72 h (MTT cytotoxicity assay): 800 µM
O=C(O)c1cc(O)c(O)c(O)c1 [3,4,5-THBA, gallic acid]	did not show any inhibitory effect; also recorded: failed to inhibit	–	–	–	–	–
O=C(O)c1cc(O)ccc1O [2,5-DHBA, 2,5-dihydroxybenzoic acid]	–	–	–	–	22%	–
Nc1ccc(O)c(C(=O)O)c1 [5-aminosalicylic acid, reference compound]	did not show any inhibition	–	–	–	–	effect on CDK1 enzyme activity (in words) (CDK1/cyclin B1; listed as 5-amino-salicylic acid): failed to inhibit
CC(=O)Oc1ccccc1C(=O)O [Aspirin]	do not inhibit; also recorded: failed to inhibit	did not affect	failed to inhibit	did not inhibit	–	acetylation of cellular CDK1 (in words) [2]: acetylated in aspirin treated samples in a dose-dependent fashion; oral bioavailability [3]: 40–50%; effect on CDK2 enzyme activity (in words), previous study (CDK2/cyclin A2 [4]): failed to inhibit
O=C(O)c1cc(O)cc(O)c1 [3,5-DHBA]	failed to inhibit	–	–	–	–	–
CN1CC[C@H](c2c(O)cc(O)c3c(=O)cc(-c4ccccc4Cl)oc23)[C@H](O)C1 [flavopiridol, reference compound]	dose-dependently inhibited	–	–	–	–	–
O=C(O)c1c(O)cccc1O [2,6-DHBA, 2,6-dihydroxybenzoic acid]	–	inhibited	failed to inhibit; also recorded: either no or marginal effect	did not inhibit; also recorded: either no or marginal effect	65%	IC50 (CDK1/cyclin B1; [5]): 365 µM; IC50 (CDK1/cyclin B1; [6]): 365 µM; inhibition at 500 µM (CDK6/cyclin D1): 37%; IC50 (HCT-116 cells): 1950 µM; IC50 at 72 h (MTT cytotoxicity assay): 1900 µM
O=C(O)c1cccc(O)c1O [2,3-DHBA, 2,3-dihydroxy-benzoic acid]	–	inhibited	failed to inhibit; also recorded: either no or marginal effect	did not inhibit; also recorded: either no or marginal effect	55%	IC50 (CDK1/cyclin B1; [5]): 386 µM; IC50 (CDK1/cyclin B1; [6]): 386 µM; inhibition at 500 µM (CDK6/cyclin D1): 28%; IC50 (HCT-116 cells): 1780 µM; IC50 at 72 h (MTT cytotoxicity assay): ~1800 µM
O=C(O)c1ccc(O)c(O)c1 [3,4-DHBA]	did not show any inhibition; also recorded: failed to inhibit	–	–	–	–	–
O=C(O)c1ccccc1O [Salicylic acid, reference compound]	do not inhibit; also recorded: failed to inhibit	did not affect	failed to inhibit	did not inhibit	–	half-life ([3]; depending upon the dose): 4 to 6 h; conjugation with glycine to salicyluric acid ([3]; liver): 20–65%; effect on CDK2 enzyme activity (in words), previous study (CDK2/cyclin A2 [4]): failed to inhibit
O=C(O)c1ccc(O)cc1O [2,4-DHBA, 2,4-dihydroxybenzoic acid]	–	–	–	–	25%	–
